Test results taken from ChEMBL document CHEMBL1667740, “Phenolic glycosides with antimalarial activity from Grevillea "Poorinda Queen"” (J Nat Prod, 2011).

How the values were obtained:
Plasmodium falciparum [1] = experiment: Antimalarial activity against chloroquine-sensitive Plasmodium falciparum D6 infected in human O positive red blood cells assessed as inhibition of [3H]-hypoxanthine uptake after 48 hrs; format: functional, organism-based
Method in brief: (§1)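 Synchronised ring-stage parasites (sorbitol selection) kept in RPMI-1640 with HEPES, glucose, hypoxanthine, gentamycin, 10% human plasma and 4% O+ RBCs under 5% O2/5% CO2/90% N2 at 37 °C. Assay at 2% hematocrit and 1% parasitemia in hypoxanthine-free medium. DMSO stocks of 20-25 mg/mL, ten 2-fold dilutions in triplicate, 48 h. [3H]-hypoxanthine (0.2 µCi) added at 24 h. IC50 taken against compound-free controls.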

HEK293 = experiment: Cytotoxicity against human HEK293 cells after 72 hrs by alamar blue assay; format: cell-based; conditions: HEK293, 72 h
Method in brief: (§2)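 HEK-293 and HepG2 cells grown in RPMI 1640 with 10% FBS and L-glutamine at 37 °C. Seeded at 5 × 10^3 cells/well and left 24 h before drug addition. Compounds tested from 312 to 0.6 µg/mL, artesunate and chloroquine from 120 µM to 60 nM, in triplicate for 72 h. DMSO vehicle and cell-free background wells as controls. 10% Alamar Blue added for 2 h, fluorescence read at ex 530/em 595 nm. IC50 from at least two independent experiments, mean ± SD.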

[2] = Selectivity index, ratio of IC50 for human HepG2 cells to IC50 for Plasmodium falciparum 3D7
HepG2 = experiment: Cytotoxicity against human HepG2 cells after 72 hrs by alamar blue assay; format: cell-based; conditions: HepG2, 72 h; method in brief: as §2
[3] = Selectivity index, ratio of IC50 for human HEK293 cells to IC50 for Plasmodium falciparum 3D7
Plasmodium berghei [4] = experiment: Antimalarial activity against Plasmodium berghei infected in mouse assessed as reduction of parasite infection at 1 mg/kg, sc qd for 4 days relative to control; format: functional; design: scale not given: the % may be the effect or the level left; conditions: route subcutaneous
Plasmodium berghei [5] = experiment: Antimalarial activity against Plasmodium berghei infected in mouse assessed as reduction of parasite infection at 2 mg/kg, sc qd for 4 days relative to control; format: functional; design: scale not given: the % may be the effect or the level left; conditions: route subcutaneous
Plasmodium falciparum [6] = experiment: Antimalarial activity against multidrug-resistant Plasmodium falciparum TM93-C1088 infected in human O positive red blood cells assessed as inhibition of [3H]-hypoxanthine uptake after 48 hrs; format: functional, organism-based; method in brief: as §1
Plasmodium falciparum [7] = experiment: Antimalarial activity against chloroquine-sensitive Plasmodium falciparum 3D7 infected in human O positive red blood cells assessed as inhibition of [3H]-hypoxanthine uptake after 48 hrs; format: functional, organism-based; method in brief: as §1
Plasmodium falciparum [8] = experiment: Antimalarial activity against chloroquine and pyrimethamine-resistant Plasmodium falciparum K1 infected in human O positive red blood cells assessed as inhibition of [3H]-hypoxanthine uptake after 48 hrs; format: functional, organism-based; method in brief: as §1
Mus musculus = experiment: Toxicity in mouse assessed as physical stress at 32 mg/kg, sc qd for 4 days; format: organism-based; design: dose 32 mg/kg, route subcutaneous; conditions: in vivo, 96 h
Method in brief: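 Tolerability in healthy mice: subcutaneous dosing for 4 days. Mice watched for physical stress, namely ruffled coat, extreme pallor, weight loss, shaking and reduced mobility.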

Plasmodium falciparum [9] = experiment: Antimalarial activity against chloroquine, pyrimethamine, and mefloquine-resistant Plasmodium falciparum Dd2 infected in human O positive red blood cells assessed as inhibition of [3H]-hypoxanthine uptake after 48 hrs; format: functional, organism-based; method in brief: as §1
Plasmodium berghei [10] = experiment: Antimalarial activity against Plasmodium berghei infected in mouse assessed as reduction of parasite infection at 32 mg/kg, sc bid for 4 days relative to control; format: functional; design: scale not given: the % may be the effect or the level left; conditions: route subcutaneous
Method in brief: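 Peters 4-day suppressive test in female mice (n = 6) inoculated intraperitoneally with 20 × 10^6 P. berghei ANKA-infected erythrocytes. Test articles dissolved in Tween 80/ethanol (7:3, v/v), diluted 10-fold in distilled water, and given subcutaneously from D0 (about 2 and 6 h post-inoculation) over 4 days. Chloroquine prepared in water. Giemsa-stained thin smears on D+1 to D+4. Microscopic % infected erythrocytes, suppression at D+4 versus vehicle control.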

Plasmodium falciparum [11] = experiment: Antimalarial activity against multidrug-resistant Plasmodium falciparum TM90-C2B infected in human O positive red blood cells assessed as inhibition of [3H]-hypoxanthine uptake after 48 hrs; format: functional, organism-based; method in brief: as §1
Plasmodium berghei [12] = experiment: Antimalarial activity against Plasmodium berghei infected in mouse assessed as reduction of parasite infection at 32 mg/kg, sc qd for 4 days relative to control; format: functional; design: scale not given: the % may be the effect or the level left; conditions: route subcutaneous

Row | Structure (SMILES) | IC50 (Plasmodium falciparum [1]) [µM] | IC50 (HEK293) [µM] | SI [2] | IC50 (HepG2) [µM] | SI [3] | Activity (Plasmodium berghei [4]) [%] | Activity (Plasmodium berghei [5]) [%] | IC50 (Plasmodium falciparum [6]) [µM] | IC50 (Plasmodium falciparum [7]) [µM] | IC50 (Plasmodium falciparum [8]) [µM] | Activity (Mus musculus) | IC50 (Plasmodium falciparum [9]) [µM] | Activity (Plasmodium berghei [10]) [%] | IC50 (Plasmodium falciparum [11]) [µM] | Activity (Plasmodium berghei [12]) [%]
1 | C[C@H]1O[C@H](OC[C@H]2O[C@@H](Oc3cc(O)c4c(=O)c(O)c(-c5ccc(O)c(O)c5)oc4c3)[C@H](O)[C@@H](O)[C@H]2O)[C@@H](O)[C@@H](O)[C@@H]1O (stereo in doubt) | > 500 | – | – | – | – | – | – | – | – | – | – | – | – | – | –
2 | C[C@H]1[C@H](OC(=O)CCC(=O)O)O[C@@H]2O[C@@]3(C)CC[C@H]4[C@H](C)CC[C@@H]1[C@@]24OO3 [ARTESUNATE] | – | 2.9 | 374 | 12.7 | 150 | – | – | – | – | – | – | – | – | – | –
3 | CCN(CC)CCCC(C)Nc1ccnc2cc(Cl)ccc12 (stereo not given) [CHLOROQUINE] | – | 12 | 415 | 8.3 | 600 | 58 | 97 | – | – | – | – | – | – | – | –
4 | O=C1C=CC(O)(/C=C/C(=O)OC[C@H]2O[C@@H](Oc3ccc(O)cc3)[C@H](O)[C@@H](O)[C@@H]2O)C=C1 [ROBUSTASIDE D] | 5.1 | 195 | 37 | 221 | 33 | – | – | 4.1 | 5.5 | 3 | Non-toxic | 3 | 95 | 5.3 | 21
5 | O=C(/C=C/C1(O)C=CC(O)CC1=O)OC[C@H]1O[C@@H](Oc2ccc(O)cc2)[C@H](O)[C@@H](O)[C@@H]1O (stereo not given in full) [ROBUSTASIDE E] | 55.5 | > 690 | > 10 | > 690 | > 10 | – | – | 25.3 | 77.4 | 29.4 | – | 55.5 | – | 36.2 | –
6 | COc1ccc(O)c(/C=C\C(=O)OC[C@H]2O[C@@H](Oc3ccc(O)cc3)[C@H](OC(=O)/C=C\c3cc(OC)ccc3O)[C@@H](O)[C@@H]2O)c1 [ROBUSTASIDE F] | 14.7 | – | – | – | – | – | – | – | – | – | – | – | – | – | –
